Compound activity from PubChem.
Only some compounds are listed: those with a hit (about 2.2% of all), similar ones and a draw of the others.
Env fusion inh: inhibitors of HIV Env-mediated cell fusion. inhibition, % at 12.3 µM. HeLa-JRFL Env/CEM21 cell fusion, luciferase. 360,000 tested, 1.1% active;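 active = mean replicate inhibition score of at least 50 and every replicate individually at or above 50; inconclusive = only one of the two criteria met; inactive = mean below 50 and not all replicates reaching 50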;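 also: 0% = plate neutral controls and 100% = maraviroc near 300 nM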
GalR3 antag: antagonists of human GalR3. O60755. HEK293 GalR3-CNG cAMP membrane potential fluorescence; galR3 body fused to GalR1 C-terminus. inhibition, % at 3 µM. 360,000 tested, 0.44% active. AID 651719;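 active = inhibition above the screen-wide average plus 3 SD, cut at about 13% in these data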;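 also: forskolin and galanin both at EC90 stimulate the cells; cAMP rise reported by CNG channel membrane potential dye signal; 0% = forskolin plus galanin with DMSO and 100% = forskolin alone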
NR2E3 ag-1: NR2E3 (human) agonism; Q9Y5X4; GST-NR2E3/biotin-RetCOR TR-FRET, 1536-well; inhibition of corepressor binding, % at 4.78 µM; 320,000 tested, 0.12% active; AID 2300;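 active = percent inhibition above the cutoff of mean plus 3 SD of all tested compounds, set per screening campaign, cut at about 20% in these data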;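 also: 0% = DMSO wells and 100% = biotin wells as full block of FRET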
Target sequence (Q9Y5X4 whole entry, looked up): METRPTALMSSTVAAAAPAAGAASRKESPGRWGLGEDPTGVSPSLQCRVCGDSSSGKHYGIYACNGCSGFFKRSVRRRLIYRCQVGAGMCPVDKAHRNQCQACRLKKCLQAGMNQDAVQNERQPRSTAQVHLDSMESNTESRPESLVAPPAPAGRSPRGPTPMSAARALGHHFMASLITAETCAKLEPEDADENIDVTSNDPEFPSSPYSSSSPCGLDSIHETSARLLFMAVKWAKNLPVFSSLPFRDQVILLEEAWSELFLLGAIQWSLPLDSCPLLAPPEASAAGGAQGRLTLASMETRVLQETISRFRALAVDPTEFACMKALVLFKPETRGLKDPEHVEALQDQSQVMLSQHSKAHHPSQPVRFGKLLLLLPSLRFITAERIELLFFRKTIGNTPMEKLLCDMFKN
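Material – GST-tagged NR2E3 plus biotinylated RetCOR corepressor · Quantity – NR2E3 fusion 1.35 nM · Times – 5 h incubation at 4 °C · Medium – pH 7.5 Tris-based buffer · Technique – TR-FRET, Eu(K)-anti-GST donor, streptavidin-D2 acceptor, ex 340, em 617/671 nm · Benchmarks – high control biotin, low control 0.6% DMSO · Format – 1536-well plates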
V-ATPase pHluor: yeast V-ATPase proton transport regulation by pHLuorin | AID 504577 | 350,000 tested, 0.37% active | S. cerevisiae, pHLuorin cytosolic pH fluorescence | response, % at 10 µM; in the data active = response mostly above about 7.3%, no sharp cut-off; inactive = mostly below about 5.4%; also: actives read high
GAA850 FXN act: increases GAA850 frataxin promoter reporter activity | HEK293 lucGAA850 FXN promoter luciferase reporter, 24 h; percent of 10 µM SAHA response | AID 540364 | 360,000 tested, 0.56% active | activation, % at 6 µM;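 active = activation above the average of all compounds screened plus 3 SD, cutoff fixed separately per campaign, cut at about 7.5% in these data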;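 also: 0% = DMSO wells and 100% = 10 µM SAHA wells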
NR2E3 ag-2: human photoreceptor-specific nuclear receptor agonism. Q9Y5X4. AID 602229. 360,000 tested, 0.35% active. inhibition of corepressor binding, % at 3.98 µM. CHO-S Gal4-NCOR/VP16-NR2E3 two-hybrid, luciferase;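 active = inhibition above the mean of all tested compounds plus 3 SD, cut at about 70% in these data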;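 also: 0% = DMSO with NR2E3 transfected cells and 100% = cells lacking NR2E3 construct; higher means lower luciferase signal from less NR2E3 corepressor binding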
Active calls of the source: *; ? = inconclusive; · = no result given; [ ] = dose if it differs, or a comment.

SMILES	Env fusion inh	GalR3 antag	NR2E3 ag-1	V-ATPase pHluor	GAA850 FXN act	NR2E3 ag-2
C=CCn1c(SCc2c(C)noc2C)nc2ccccc2c1=O	62*	-7	1	3	2	-11
CC1(C(=O)Nc2ccc(Cl)c(Cl)c2)CCN1C(=O)CC(c1ccccc1)c1ccccc1 (stereo not drawn)	11	-6	·	·	2	13
C[C@@H]1CCCCO[C@@H](CN(C)S(C)(=O)=O)[C@@H](C)CN([C@H](C)CO)C(=O)c2cc(NC(=O)Nc3ccc4c(c3)OCO4)ccc2O1	0[16.7 µM]	·	·	·	·	·
COc1cccc(-c2cnc3c(c2)C(=O)N([C@H](C)CO)C[C@@H](C)[C@H](CN(C)C(=O)CN(C)C)O3)c1	-22[16.7 µM]	·	·	·	·	·
Cc1cccc(C(=O)OCC(=O)c2c(N)n(CC(C)C)c(=O)n(C)c2=O)c1O	60*	-1	5	-4	0	-29
C[C@H]1CCCCO[C@H](CN(C)Cc2ccccc2)[C@@H](C)CN([C@@H](C)CO)C(=O)c2cc(NC(=O)CCCN(C)C)ccc2O1	-51[16.7 µM]	·	·	·	·	·
Cc1cc(OCC(=O)NCC(c2cccs2)N2CCOCC2)ccc1C(C)C (stereo not drawn)	59*	-5	2	0	6	21
CC(C)CC#Cc1ccc2c(c1)O[C@@H](CN(C)S(=O)(=O)c1ccc(F)cc1)[C@@H](C)CN([C@H](C)CO)S2(=O)=O	62*[16.7 µM]	·	·	·	·	·
CC(=O)N(C)C[C@@H]1Oc2ncc(C#C[C@@H](C)O)cc2C(=O)N([C@@H](C)CO)C[C@@H]1C	-15[16.7 µM]	·	·	·	·	·
O=C(NCC[C@@H]1CC[C@@H](NS(=O)(=O)c2ccccc2F)[C@@H](CO)O1)c1ccc(F)cc1	61*[16.7 µM]	·	·	·	·	·
CCN(CC(O)Cn1c2ccccc2c2ccccc21)S(=O)(=O)c1ccc(C)cc1 (stereo not drawn)	56*	-2	1	-4	1	-11
COc1ccc(S(=O)(=O)Cc2ccc(C(=O)N3CCCC3)o2)cc1	9	0	3	-5	-2	-16
Cc1cccc(C(P(=O)(c2ccccc2)c2ccccc2)P(=O)(c2ccccc2)c2ccccc2)n1	64*	-3	-1	-2	6	-20
COc1ccc2cc3c(N)nn(C(=O)Cc4c[nH]c5ccccc45)c3nc2c1	90*	-4	7	1	-10	10
C[C@@H]1CCCCO[C@@H](CN(C)S(C)(=O)=O)[C@@H](C)CN([C@H](C)CO)C(=O)c2cc(NS(=O)(=O)c3ccc(F)cc3)ccc2O1	-1[16.7 µM]	·	·	·	·	·
COc1ccc(-c2cnc3c(c2)C(=O)N([C@@H](C)CO)C[C@@H](C)[C@H](CN(C)C(=O)Cc2cccnc2)O3)cc1	-14[16.7 µM]	·	·	·	·	·
CCN(C(=O)CSc1ncnc2sc(C)c(C)c12)C1CCS(=O)(=O)C1 (stereo not drawn)	6	-2	-1	3	2	-11
CC(Nc1nc(-c2ccc(F)cc2)cs1)c1nc2cc(C(F)(F)F)ccc2n1CCCO (stereo not drawn)	75*	-7	2	2	0	-14
COc1cc(-c2nnc(SCC(=O)N3c4ccccc4Sc4ccccc43)o2)cc(OC)c1OC	·	-2	0	1	-1	-21
COc1ccc(S(=O)(=O)N[C@@H]2C=C[C@@H](CC(=O)N3CCC(Cc4ccccc4)CC3)O[C@H]2CO)cc1	1[16.7 µM]	·	·	·	·	·
Oc1ccc(CN2CCc3ccccc3C2)c2cccnc12	62*	-4	2	0	-6	-9
O=C(NCCSc1ccccc1)c1ccc(Br)cc1	-140	1	-1	-5	5	-146
CC(C)(C)n1nnnc1C(c1cccc(C#N)c1)N1CCCCCC1 (stereo not drawn)	94*	-7	1	-7	5	6
Cc1c(NS(=O)(=O)c2ccc3c(c2)OCCO3)cccc1-c1nc2cccnc2s1	44*	·	4	3	2	43
C[C@@H]1CN([C@H](C)CO)C(=O)c2cc(NC(=O)Nc3ccc(C(F)(F)F)cc3)ccc2O[C@@H](C)CCCCO[C@H]1CN(C)Cc1ccc(C(=O)O)cc1	11[16.7 µM]	·	·	·	·	·
Cc1nc(N2CCC(C)CC2)c2oc3ccccc3c2n1	·	-5	2	4	0	10
C[C@@H]1CN([C@H](C)CO)C(=O)Cc2cc(NC(=O)CCC(F)(F)F)ccc2O[C@@H]1CN(C)S(=O)(=O)c1ccc(F)cc1	25[16.7 µM]	·	·	·	·	·
